Assay results from ChEMBL document CHEMBL5715959, “Inhibition of histone methyltransferase EZH2 in Schistosoma mansoni in vitro by GSK343 reduces egg laying and decreases the expression of genes implicated in DNA replication and noncoding RNA metabolism” (2018).
Active and inactive are the calls of the source. The rule behind the calls is not given here.

How the values were obtained:
Schistosoma mansoni [1] = test: Antischistosomal activity against female Schistosoma mansoni assessed as down-regulated EED mRNA level at 20 uM incubated for 48 hrs by RT-qPCR analysis; format: functional, organism-based
In short: (§1)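 Schistosomula (supplemented M169) or adult worms (supplemented RPMI) were treated 48 h with 20 μM GSK343 or 0.1% DMSO at 37°C, 5% CO2. qPCR normalizer genes were chosen from RNA-seq data as those with TPM >1 and a treated/control ratio of 0.9–1.1 that were not differentially expressed. Relative expression was calculated by comparative Ct; significance by t-test.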

Schistosoma mansoni [2] = test: Antischistosomal activity against Schistosoma mansoni assessed as increased caspase 3/7 activity at 20 uM incubated for 48 hrs by Caspase 3/7 reagent based luminescence assay; format: functional
In short: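 2,000 schistosomula per well were kept in supplemented M169 with 20 μM GSK343 or 0.1% DMSO for 48 h. Medium was replaced, reporter lysis buffer added, then Caspase-Glo 3/7 reagent for 3 h in the dark with agitation before reading luminescence. The negative control lacked reagent. Three experiments, each with 20,000 schistosomula.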

Schistosoma mansoni [3] = test: Antischistosomal activity against Schistosoma mansoni assessed as increased length of schistosomula at 20 uM incubated for 24 to 48 hrs by scanning electron microscopy analysis; format: functional; details: time 24-48 hrs
In short: (§2)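 Newly transformed schistosomula were held 16 h in M169 with 2% FBS, serotonin, hypoxanthine, hydrocortisone, triiodothyronine and antibiotics at 37°C, 5% CO2, at 2,000 per well. They were then exposed to 20 μM GSK343 or 0.1% DMSO for 24 and 48 h. Fixation was modified Karnovsky (pH 7.4) with 1% osmium post-fix, then ethanol dehydration, critical-point drying, gold coating and SEM. Lengths came from three experiments, each with 20 schistosomula.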

Schistosoma mansoni [4] = test: Antischistosomal activity against Schistosoma mansoni assessed as loss of spines at 20 uM incubated for 24 hrs by scanning electron microscopy analysis; format: functional, organism-based; in short: as §2
Schistosoma mansoni [5] = test: Antischistosomal activity against adult male Schistosoma mansoni assessed as lesions of tegument around tubercles at 20 uM incubated for 48 hrs by scanning electron microscopy analysis; format: functional, organism-based
In short: (§3)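 Adult couples were taken by perfusion into supplemented RPMI, one couple per well, and adapted 2 h at 37°C, 5% CO2. They were exposed to 20 μM GSK343 or 0.1% DMSO for 24 and 48 h. Fixation used modified Karnovsky with osmium post-fix, followed by ethanol dehydration, critical-point drying, gold sputtering and scanning electron microscopy of tegument surfaces.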

Schistosoma mansoni [6] = test: Antischistosomal activity against juvenile Schistosoma mansoni assessed as damaged anterior region at 20 to 50 uM incubated for 48 hrs by scanning electron microscopy analysis; format: functional, organism-based; details: in the assay text read “at 50 uM” for “at 20 to 50 uM”
In short: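 Juvenile worms recovered by perfusion, five per well in supplemented RPMI (10% FBS, antibiotics, 37°C, 5% CO2), 2 h adaptation, then exposed 48 h to compound or 0.1% DMSO. Fixed in modified Karnovsky reagent (pH 7.4), washed in cacodylate buffer, post-fixed 1 h in 1% osmium tetroxide, ethanol-dehydrated, critical-point dried, gold-sputtered and imaged by scanning electron microscopy.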

Schistosoma mansoni [7] = test: Antischistosomal activity against adult female Schistosoma mansoni assessed as rupture of blisters in dorsal region at 20 uM incubated for 24 to 48 hrs by scanning electron microscopy analysis; format: functional, organism-based; details: time 24-48 hrs; in short: as §3
Schistosoma mansoni [8] = test: Antischistosomal activity against adult female Schistosoma mansoni assessed as decrease in number of eggs laid at 20 uM incubated for 24 to 48 hrs by […] analysis relative to control; format: functional; parameters: scale not given: the % may be the effect or the level left; details: time 24-48 hrs
Schistosoma mansoni [9] = test: Antischistosomal activity against adult female Schistosoma mansoni assessed as reduction in area dimension of egg at 20 uM incubated for 24 to 48 hrs by scanning electron microscopy analysis relative to control; format: functional; parameters: scale not given: the % may be the effect or the level left; details: time 24-48 hrs
In short: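 Eggs released by couples kept 24 or 48 h with 20 μM GSK343 or 0.1% DMSO in supplemented RPMI were fixed in modified Karnovsky with osmium post-fix. They were dehydrated, critical-point dried, gold-coated and imaged by SEM; total egg area dimension was measured.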

Schistosoma mansoni [10] = test: Cytotoxicity against adult Schistosoma mansoni assessed as reduction in ATP quantification at 50 uM incubated for 48 hrs by CellTiter-Glo Luminescent assay relative to control; format: functional; parameters: scale not given: the % may be the effect or the level left
In short: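 Worm pairs in supplemented RPMI (10% FBS, 37°C, 5% CO2) exposed 48 h to compound or 0.1% DMSO. ATP measured by luminescence in freshly lysed worms and expressed as % of vehicle signal; three replicate experiments, 10 pairs each, mean ± SD.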

Schistosoma mansoni [11] = test: Antischistosomal activity against Schistosoma mansoni assessed as increased H3K27me1 level in schistosomula at 20 uM incubated for 48 hrs by Western blotting analysis; format: functional, organism-based
In short: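 About 10,000 schistosomula were treated 48 h with 20 μM GSK343 or vehicle, then sonicated in Triton X-100 lysis buffer with PMSF and protease inhibitors. Supernatant nuclear extract (BCA-quantified, 10 μg) was run on 15% SDS-PAGE and blotted to nitrocellulose. Blots were probed with mark-specific monoclonal antibodies, then IRDye secondaries; infrared imaging was used and signals were normalized to total H3. t-test.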

Schistosoma mansoni [12] = test: Antischistosomal activity against Schistosoma mansoni assessed as down-regulated MEG-4 mRNA level in schistosomula at 20 uM incubated for 48 hrs by RT-qPCR analysis; format: functional, organism-based; in short: as §1
Schistosoma mansoni [13] = test: Antischistosomal activity against adult Schistosoma mansoni assessed as altered motility at 50 uM incubated for 12 hrs by inverted microscope analysis; format: functional, organism-based
In short: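 Paired adult worms were cultured in RPMI/10% FBS with antibiotics at 37°C, 5% CO2, with GSK343 or 0.1% DMSO. They were viewed by inverted microscope at 3, 6, 12, 24 and 48 h. Motility was scored on a 0–3 scale (3 full movement, 1.5 partial or immobile but alive, 0 dead); death meant no movement over more than 2 min. Pairing was recorded. Three experiments, each with 10 pairs; mean ± SD.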

Schistosoma mansoni [14] = test: Antischistosomal activity against adult male Schistosoma mansoni assessed as presence of deep chasms between the dorsal tubercles at 20 uM incubated for 48 hrs by scanning electron microscopy analysis; format: functional, organism-based; in short: as §3
Schistosoma mansoni [15] = test: Cytotoxicity against juvenile Schistosoma mansoni assessed as decrease in viability at 20 to 50 uM incubated for 24 hrs by CellTiter-Glo Luminescent assay relative to control; format: functional; details: dose 20-50 µM
In short: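 Perfused juvenile worms cultured in supplemented RPMI (10% FBS, 37°C, 5% CO2), exposed 24 or 48 h to compound or 0.1% DMSO. Total parasite ATP read by luminescence, given as % of vehicle; three replicate experiments of 10 juveniles each, mean ± SD.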

Schistosoma mansoni [16] = test: Antischistosomal activity against female Schistosoma mansoni assessed as down-regulated p14 mRNA level at 20 uM incubated for 48 hrs by RT-qPCR analysis; format: functional, organism-based
Schistosoma mansoni [17] = test: Antischistosomal activity against adult female Schistosoma mansoni assessed as damaged tegument in anterior region at 20 uM incubated for 48 hrs by scanning electron microscopy analysis; format: functional, organism-based; in short: as §3
Schistosoma mansoni [18] = test: Antischistosomal activity against Schistosoma mansoni assessed as death of schistosomula at 10 to 50 uM incubated for 24 to 72 hrs by propidium iodide staining based fluorescence microscope analysis; format: functional, organism-based; details: dose 10-50 µM, time 24-72 hrs
In short: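 Schistosomula were cultured in supplemented M169 with 10–50 μM GSK343 or 0.1% DMSO for 24, 48 and 72 h. A fresh well set was used per time point, with 2 μg/mL propidium iodide (dead) plus 0.5 μg/mL fluorescein diacetate (live) added. Parasites were read immediately by light and fluorescence microscopy; percent viable was computed against total parasites. About 3600 schistosomula per condition over four biological replicates; 70% ethanol served as positive control.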

Compound: CCCc1cc(C)[nH]c(=O)c1CNC(=O)c1cc(-c2ccnc(N3CCN(C)CC3)c2)cc2c1cnn2C(C)C
- Activity (Schistosoma mansoni [1]): Active
- fold change (FC) (Schistosoma mansoni [2]): 17
- fold change (FC) (Schistosoma mansoni [3]): 1.1
- Activity (Schistosoma mansoni [4]): Active
- Activity (Schistosoma mansoni [5]): Active
- Activity (Schistosoma mansoni [6]): Active
- Activity (Schistosoma mansoni [7]): Active
- Activity (Schistosoma mansoni [8]): 40%
- Activity (Schistosoma mansoni [9]): 30%
- Activity (Schistosoma mansoni [10]): <20%
- Activity (Schistosoma mansoni [11]): Active
- Activity (Schistosoma mansoni [12]): Active
- Activity (Schistosoma mansoni [13]): Active
- Activity (Schistosoma mansoni [14]): Active
- Activity (Schistosoma mansoni [15]): 20%
- Activity (Schistosoma mansoni [16]): Active
- Activity (Schistosoma mansoni [17]): Active
- Activity (Schistosoma mansoni [18]): Active
